{"source": "ChEMBL document CHEMBL4627281", "about": "“A small molecule inhibitor of PCSK9 that antagonizes LDL receptor binding via interaction with a cryptic PCSK9 binding groove” (Bioorg Med Chem, 2020)", "key": {"[1]": {"biological_target": "Proprotein convertase subtilisin/kexin type 9 (Homo sapiens) (UniProt Q8NBP7)", "sequence (Q8NBP7 31-152 limits assumed)": "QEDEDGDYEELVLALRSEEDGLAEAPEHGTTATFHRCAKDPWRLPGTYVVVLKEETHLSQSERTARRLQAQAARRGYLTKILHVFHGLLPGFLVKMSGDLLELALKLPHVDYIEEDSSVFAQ", "sequence (Q8NBP7 153-692 limits assumed)": "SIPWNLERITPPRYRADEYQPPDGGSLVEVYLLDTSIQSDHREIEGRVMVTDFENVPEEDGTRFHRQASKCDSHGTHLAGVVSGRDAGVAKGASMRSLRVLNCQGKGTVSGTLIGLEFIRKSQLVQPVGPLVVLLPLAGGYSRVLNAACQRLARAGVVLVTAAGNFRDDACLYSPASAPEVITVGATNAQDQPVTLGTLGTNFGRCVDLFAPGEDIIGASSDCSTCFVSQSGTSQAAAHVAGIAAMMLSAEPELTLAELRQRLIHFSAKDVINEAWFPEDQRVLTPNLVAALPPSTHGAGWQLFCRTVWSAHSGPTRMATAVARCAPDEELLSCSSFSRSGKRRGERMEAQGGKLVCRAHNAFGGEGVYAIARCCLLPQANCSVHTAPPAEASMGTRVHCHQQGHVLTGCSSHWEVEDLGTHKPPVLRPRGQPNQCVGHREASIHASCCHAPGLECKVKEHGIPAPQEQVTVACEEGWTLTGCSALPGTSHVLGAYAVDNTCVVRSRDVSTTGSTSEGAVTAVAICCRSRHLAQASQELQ", "test": "Binding affinity to biotinylated recombinant human PCSK9 at 0.2 to 0.4 uM incubated for 2 mins followed by further incubation for 10 mins by biolayer interferometry", "method_in_brief": "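Biolayer interferometry: biotinylated PCSK9 (27 µg/mL) loaded onto a Super Streptavidin biosensor and blocked with biocytin. Compound (0.2–25.6 µM) associated for 2 min, then dissociated for 10 min. Background signal subtracted to remove non-specific binding.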"}, "[2]": {"test": "Plasma concentration in C57BL/6 mouse at 20 mg/kg, sc administered as single dose measured after 24 hrs by LC-MS/MS analysis", "format": "ADME, organism-based", "method_in_brief": "(§1)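 Male C57BL/6 mice, single dose: IV 5 mg/kg in 85% saline/10% Solutol HS15/5% DMSO; SC 20 mg/kg in same vehicle; PO 20 mg/kg in 1% methylcellulose in water. About 110 µL blood taken into K2EDTA by retro-orbital puncture (terminal bleed by cardiac puncture under isoflurane) at 0.033–24 h. Plasma spun at 2000 g, 5 min, 4 °C, stored near −70 °C; n = 3 per route.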"}, "[3]": {"biological_target": "Mast/stem cell growth factor receptor Kit (Homo sapiens, UniProt P10721)", "sequence (P10721 whole entry)": "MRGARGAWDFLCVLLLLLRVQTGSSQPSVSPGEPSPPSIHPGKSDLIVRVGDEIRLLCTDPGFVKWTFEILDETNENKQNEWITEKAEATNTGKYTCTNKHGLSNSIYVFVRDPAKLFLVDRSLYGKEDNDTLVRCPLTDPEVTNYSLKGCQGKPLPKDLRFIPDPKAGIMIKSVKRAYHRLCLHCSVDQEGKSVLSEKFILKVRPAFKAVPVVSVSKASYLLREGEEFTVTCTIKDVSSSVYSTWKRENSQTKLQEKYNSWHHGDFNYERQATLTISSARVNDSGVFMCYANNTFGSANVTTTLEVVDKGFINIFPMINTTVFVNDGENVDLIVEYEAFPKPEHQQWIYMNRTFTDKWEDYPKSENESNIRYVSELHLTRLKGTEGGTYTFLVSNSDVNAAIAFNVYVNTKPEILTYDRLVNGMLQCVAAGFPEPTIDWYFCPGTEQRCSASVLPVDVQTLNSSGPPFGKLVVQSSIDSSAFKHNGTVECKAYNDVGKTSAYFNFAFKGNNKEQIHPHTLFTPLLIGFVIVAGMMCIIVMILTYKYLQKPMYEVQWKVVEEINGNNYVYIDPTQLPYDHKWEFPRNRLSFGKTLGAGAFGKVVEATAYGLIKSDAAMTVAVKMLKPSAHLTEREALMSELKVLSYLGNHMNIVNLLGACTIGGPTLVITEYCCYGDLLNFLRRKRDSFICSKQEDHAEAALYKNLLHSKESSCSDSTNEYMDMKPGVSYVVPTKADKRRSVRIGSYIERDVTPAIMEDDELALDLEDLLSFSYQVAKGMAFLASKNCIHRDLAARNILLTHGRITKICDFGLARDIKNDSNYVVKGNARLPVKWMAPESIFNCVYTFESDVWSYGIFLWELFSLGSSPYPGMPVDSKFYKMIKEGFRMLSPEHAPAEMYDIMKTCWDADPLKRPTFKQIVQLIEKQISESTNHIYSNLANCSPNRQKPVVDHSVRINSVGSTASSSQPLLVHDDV", "test": "Inhibition of recombinant human N-terminal GST-tagged c-Kit (544 to end residues) expressed in baculovirus infected Sf21 insect cells using FAM-labelled P22 peptide as substrate preincubated for 10 mins followed by substrate addition and measured after 1 hr in presence of ATP by fluorescence assay"}, "[4]": {"biological_target": "PCSK9/LDLR (Homo sapiens) (UniProt Q8NBP7+P01130)", "sequence (P01130 22-860 partner limits assumed)": "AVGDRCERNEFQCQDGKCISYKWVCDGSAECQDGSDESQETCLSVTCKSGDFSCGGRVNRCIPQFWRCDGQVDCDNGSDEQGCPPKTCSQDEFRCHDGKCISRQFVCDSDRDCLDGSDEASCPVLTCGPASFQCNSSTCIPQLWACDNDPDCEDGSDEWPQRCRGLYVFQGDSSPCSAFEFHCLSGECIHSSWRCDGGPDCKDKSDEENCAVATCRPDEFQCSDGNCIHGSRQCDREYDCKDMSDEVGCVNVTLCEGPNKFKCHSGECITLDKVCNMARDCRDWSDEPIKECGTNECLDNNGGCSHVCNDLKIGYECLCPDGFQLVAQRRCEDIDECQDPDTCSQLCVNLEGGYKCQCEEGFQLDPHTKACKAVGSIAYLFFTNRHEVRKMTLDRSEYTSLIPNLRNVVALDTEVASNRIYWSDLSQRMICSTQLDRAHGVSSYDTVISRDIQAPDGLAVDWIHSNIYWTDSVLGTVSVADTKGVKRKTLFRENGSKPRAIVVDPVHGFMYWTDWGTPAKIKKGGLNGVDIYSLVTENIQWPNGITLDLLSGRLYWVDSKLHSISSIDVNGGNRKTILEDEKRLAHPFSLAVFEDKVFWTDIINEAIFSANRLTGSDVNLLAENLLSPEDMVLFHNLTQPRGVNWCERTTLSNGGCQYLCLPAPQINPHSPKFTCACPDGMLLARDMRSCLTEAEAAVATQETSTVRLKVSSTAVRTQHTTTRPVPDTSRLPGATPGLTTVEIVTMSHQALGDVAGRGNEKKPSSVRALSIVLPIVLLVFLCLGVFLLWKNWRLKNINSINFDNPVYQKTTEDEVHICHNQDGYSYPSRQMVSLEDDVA", "sequence (Q8NBP7 31-152 limits assumed)": "as the sequence (Q8NBP7 31-152 limits assumed) above", "sequence (Q8NBP7 153-692 limits assumed)": "as the sequence (Q8NBP7 153-692 limits assumed) above", "test": "Inhibition of recombinant human His-tagged PCSK9 interaction with recombinant LDLR AB domain (unknown origin) at higher concentration measured after 3 hrs by horseradish peroxidase-coupled TMB substrate based spectrophotometry relative to control", "format": "protein assay", "method_in_brief": "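ELISA plates pre-coated with LDLR-EGF-AB domain. Compounds serially diluted from 10 mM DMSO stocks in reaction buffer, with 7 ng His-tagged human PCSK9 added, 3 h at room temperature with shaking. Binding detected with biotinylated anti-His antibody (1 h), then HRP-streptavidin (20 min), then substrate (15 min); absorbance read at 450/540 nm. IC50 taken from the % inhibition curve.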"}, "[5]": {"test": "Cmax in C57BL/6 mouse at 20 mg/kg, sc administered as single dose measured upto 24 hrs by LC-MS/MS analysis", "format": "ADME, organism-based", "design": "dose 20 mg/kg, route subcutaneous", "settings": "in vivo", "method_in_brief": "as §1"}, "[6]": {"test": "Volume of distribution at steady state in C57BL/6 mouse at 5 mg/kg, iv administered as single dose measured upto 24 hrs by LC-MS/MS analysis", "format": "ADME, organism-based", "settings": "in vivo, read-out: Vdss", "method_in_brief": "as §1"}, "[7]": {"test": "AUClast in CD1 mouse at 0.4 mg/kg, iv administered as cassette dose measured upto 24 hrs by LC-MS/MS analysis", "format": "ADME, organism-based", "design": "time < 24 hr, dose 0.4 mg/kg, route intravenous", "settings": "in vivo", "method_in_brief": "(§2)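 Male CD1 mice (second cassette 28–29 g, 7–8 weeks) given one IV 5-in-1 cassette at 0.4 mg/kg per compound in 5% DMAC/5% Solutol HS15/90% saline. Blood (~20 µL) into K2EDTA from the facial vein at 0.083–24 h, terminal bleed by cardiac puncture under isoflurane. Blood diluted with deionised water, stored at −80 °C, analysed by positive-ESI mass spectrometry.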"}, "Mus musculus [8]": {"test_system": "Mus musculus", "test": "Up regulation of PCSK9 expression in C57BL/6 mouse at 16.4 mg/kg/day, sc administered daily for 10 days measured post last dose by ELISA", "format": "functional, organism-based", "settings": "in the assay text read “for 14 days” for “for 10 days”", "method_in_brief": "(§3)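 Female C57BL/6 wild-type or PCSK9−/− mice (8–16 weeks), acclimatised 7 days, 5 per group, dosed SC daily for 14 days at 3.28 or 16.4 mg/kg/day in 5% DMSO/95% saline, or vehicle alone. Blood taken into EDTA on days 0, 5, 10 and 15; plasma from 2500 g spin, stored at −20 °C. Total cholesterol and triglycerides read by colorimetric kits, PCSK9 by mouse ELISA; unpaired two-tailed t test against vehicle.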"}, "[9]": {"test": "Clearance in C57BL/6 mouse at 5 mg/kg, iv administered as single dose measured upto 24 hrs by LC-MS/MS analysis", "format": "ADME, organism-based", "settings": "in vivo", "method_in_brief": "as §1"}, "[10]": {"test": "AUCinfinity in C57BL/6 mouse at 20 mg/kg, sc administered as single dose measured upto 24 hrs by LC-MS/MS analysis", "format": "ADME, organism-based", "design": "dose 20 mg/kg, time infinity, route subcutaneous", "settings": "in vivo", "method_in_brief": "as §1"}, "Mus musculus [11]": {"test_system": "Mus musculus", "test": "Antihyperlipidemic activity in C57BL/6 mouse assessed as decrease in total cholesterol level at 16.4 mg/kg/day, sc administered daily for 14 days and measured on day 15 by colorimetric method relative to control", "format": "functional", "design": "scale not given: the % may be the effect or the level left", "method_in_brief": "as §3"}, "Mus musculus [12]": {"test_system": "Mus musculus", "test": "Antihyperlipidemic activity in C57BL/6 mouse assessed as decrease in total cholesterol level at 3.28 mg/kg/day, sc administered daily for 14 days and measured on day 15 by colorimetric method", "format": "functional, organism-based", "method_in_brief": "as §3"}, "[13]": {"test": "AUCinfinity in CD1 mouse at 0.4 mg/kg, iv administered as cassette dose measured upto 24 hrs by LC-MS/MS analysis", "format": "ADME, organism-based", "design": "dose 0.4 mg/kg, route intravenous, time infinity", "settings": "in vivo", "method_in_brief": "as §2"}, "[14]": {"test": "AUCinfinity in C57BL/6 mouse at 5 mg/kg, iv administered as single dose measured upto 24 hrs by LC-MS/MS analysis", "format": "ADME, organism-based", "design": "dose 5 mg/kg, route intravenous, time infinity", "settings": "in vivo", "method_in_brief": "as §1"}, "[15]": {"test": "AUClast in C57BL/6 mouse at 20 mg/kg, sc administered as single dose measured upto 24 hrs by LC-MS/MS analysis", "format": "ADME, organism-based", "design": "dose 20 mg/kg, time < 24 hr, route subcutaneous", "settings": "in vivo", "method_in_brief": "as §1"}, "[16]": {"test": "Tmax in C57BL/6 mouse at 20 mg/kg, sc administered as single dose measured upto 24 hrs by LC-MS/MS analysis", "format": "ADME, organism-based", "settings": "in vivo", "method_in_brief": "as §1"}, "Mus musculus [17]": {"test_system": "Mus musculus", "test": "Effect on total triglyceride level in C57BL/6 mouse at 3.28 to 16.4 mg/kg/day, sc administered daily for 14 days and measured on day 15 by colorimetric method", "format": "ADME, organism-based", "settings": "in vivo, 336 h", "method_in_brief": "as §3"}, "[18]": {"test": "Mean residence time (0 to infinity) in CD1 mouse at 0.4 mg/kg, iv administered as cassette dose measured upto 24 hrs by LC-MS analysis", "format": "ADME, organism-based", "settings": "in vivo", "method_in_brief": "as §2"}, "[19]": {"test": "Terminal half life in C57BL/6 mouse at 5 mg/kg, iv administered as single dose measured upto 24 hrs by LC-MS/MS analysis", "format": "ADME, organism-based", "settings": "in vivo, read-out: beta t1/2 (converted)", "method_in_brief": "as §1"}, "[20]": {"biological_target": "Tyrosine-protein kinase ABL1 (Homo sapiens, UniProt P00519)", "sequence (P00519 whole entry, the tested form may be a part)": "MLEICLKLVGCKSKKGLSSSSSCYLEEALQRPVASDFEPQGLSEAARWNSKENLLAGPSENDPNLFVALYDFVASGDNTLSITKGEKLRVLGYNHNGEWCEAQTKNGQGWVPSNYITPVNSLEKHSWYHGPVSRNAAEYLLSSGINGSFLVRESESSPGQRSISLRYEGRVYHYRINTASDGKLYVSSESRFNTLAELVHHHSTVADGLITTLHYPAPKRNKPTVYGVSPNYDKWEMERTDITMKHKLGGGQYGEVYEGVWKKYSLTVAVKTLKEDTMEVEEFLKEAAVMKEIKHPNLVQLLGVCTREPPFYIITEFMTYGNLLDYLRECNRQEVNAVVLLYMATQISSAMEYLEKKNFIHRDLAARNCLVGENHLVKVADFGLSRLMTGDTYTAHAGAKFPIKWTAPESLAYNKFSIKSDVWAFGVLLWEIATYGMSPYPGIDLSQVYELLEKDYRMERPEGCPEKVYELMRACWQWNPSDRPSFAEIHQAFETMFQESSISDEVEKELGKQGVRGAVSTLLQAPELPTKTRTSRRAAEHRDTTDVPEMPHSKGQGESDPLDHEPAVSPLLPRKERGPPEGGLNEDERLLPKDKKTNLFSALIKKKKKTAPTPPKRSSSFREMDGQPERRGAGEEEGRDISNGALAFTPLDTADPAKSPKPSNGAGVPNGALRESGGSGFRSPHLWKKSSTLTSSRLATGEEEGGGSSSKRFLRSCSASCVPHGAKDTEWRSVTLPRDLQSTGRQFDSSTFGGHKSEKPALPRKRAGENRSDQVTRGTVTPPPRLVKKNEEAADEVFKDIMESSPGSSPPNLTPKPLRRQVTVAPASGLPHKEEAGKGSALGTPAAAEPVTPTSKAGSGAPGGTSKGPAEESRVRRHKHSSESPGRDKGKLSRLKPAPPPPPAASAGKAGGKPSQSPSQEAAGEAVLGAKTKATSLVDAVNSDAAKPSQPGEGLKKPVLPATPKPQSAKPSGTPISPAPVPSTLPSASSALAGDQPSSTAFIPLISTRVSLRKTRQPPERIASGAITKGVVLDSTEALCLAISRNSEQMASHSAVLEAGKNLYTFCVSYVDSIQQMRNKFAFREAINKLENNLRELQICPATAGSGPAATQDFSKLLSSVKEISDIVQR", "test": "Inhibition of recombinant human N-terminal His-tagged Abl (2 to 1130 residues) expressed in baculovirus expression system using FAM-labelled P2 peptide as substrate preincubated for 10 mins followed by substrate addition and measured after 1 hr in presence of ATP by fluorescence assay"}, "[21]": {"test": "AUClast in C57BL/6 mouse at 5 mg/kg, iv administered as single dose measured upto 24 hrs by LC-MS/MS analysis", "format": "ADME, organism-based", "design": "dose 5 mg/kg, time < 24 hr, route intravenous", "settings": "in vivo", "method_in_brief": "as §1"}, "[22]": {"test": "Clearance in CD1 mouse at 0.4 mg/kg, iv administered as cassette dose measured upto 24 hrs by LC-MS/MS analysis", "format": "ADME, organism-based", "settings": "in vivo", "method_in_brief": "as §2"}, "Mus musculus [23]": {"test_system": "Mus musculus", "test": "Antihyperlipidemic activity in PCSK9 knockout C57BL/6 mouse assessed as decrease in total cholesterol level at 16.4 mg/kg/day, sc administered daily for 14 days and measured on day 15 by colorimetric method", "format": "functional, organism-based", "method_in_brief": "as §3"}, "[24]": {"biological_target": "Proto-oncogene tyrosine-protein kinase Src (Homo sapiens, UniProt P12931)", "sequence (P12931 2-536 limits assumed)": "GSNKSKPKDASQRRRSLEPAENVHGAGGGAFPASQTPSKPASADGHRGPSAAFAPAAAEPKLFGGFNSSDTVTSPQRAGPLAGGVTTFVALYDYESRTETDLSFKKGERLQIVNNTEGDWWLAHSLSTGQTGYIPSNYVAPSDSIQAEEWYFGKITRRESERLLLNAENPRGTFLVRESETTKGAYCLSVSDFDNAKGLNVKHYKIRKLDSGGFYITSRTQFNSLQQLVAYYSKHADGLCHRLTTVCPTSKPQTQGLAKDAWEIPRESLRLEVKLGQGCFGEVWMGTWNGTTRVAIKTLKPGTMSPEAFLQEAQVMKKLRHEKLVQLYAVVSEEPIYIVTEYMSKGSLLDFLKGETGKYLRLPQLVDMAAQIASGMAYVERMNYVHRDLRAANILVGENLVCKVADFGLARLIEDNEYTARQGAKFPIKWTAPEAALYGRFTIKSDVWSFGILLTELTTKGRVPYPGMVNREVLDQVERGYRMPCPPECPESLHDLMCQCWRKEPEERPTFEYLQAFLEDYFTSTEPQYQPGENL", "test": "Inhibition of recombinant human full-length N-terminal GST-tagged SRC (1 to 536 residues) expressed in baculovirus expression system using FAM-labelled P4 peptide as substrate preincubated for 10 mins followed by substrate addition and measured after 1 hr in presence of ATP by fluorescence assay"}}, "note": "Active and inactive are the calls of the source. The rule behind the calls is not given here."}
{"compound": "Cc1cn(-c2cc(CN3CCC[C@H](N)C3)cc(NC(=O)c3ccc(C)c(Oc4ccccc4)c3)c2)cn1", "values": [{"measurement": "Activity", "setting": "[1]", "value": "inactive"}, {"measurement": "concentration at 24 h", "setting": "[2]", "value": 0.093, "unit": "µM"}, {"measurement": "IC50", "setting": "[3]", "value": "> 10", "unit": "µM"}, {"measurement": "Imax", "setting": "[4]", "value": 57, "unit": "%"}, {"measurement": "Cmax", "setting": "[5]", "value": 2.21, "unit": "µg/mL"}, {"measurement": "Vd", "setting": "[6]", "value": 3.87, "unit": "L/kg"}, {"measurement": "AUC(0-t) at 24 h", "setting": "[7]", "value": 0.722, "unit": "µg·h/mL"}, {"measurement": "Activity", "setting": "Mus musculus [8]", "value": "Active"}, {"measurement": "clearance", "setting": "[9]", "value": 1.09, "unit": "L/h/kg"}, {"measurement": "AUC(0-inf)", "setting": "[10]", "value": 16.8, "unit": "µg·h/mL"}, {"measurement": "Activity", "setting": "Mus musculus [11]", "value": 10, "unit": "%"}, {"measurement": "Activity", "setting": "Mus musculus [12]", "value": "inactive"}, {"measurement": "AUC(0-inf)", "setting": "[13]", "value": 1.47, "unit": "µg·h/mL"}, {"measurement": "AUC(0-inf)", "setting": "[14]", "value": 4.61, "unit": "µg·h/mL"}, {"measurement": "AUC(0-t) at 24 h", "setting": "[15]", "value": 16.1, "unit": "µg·h/mL"}, {"measurement": "Tmax", "setting": "[16]", "value": 1, "unit": "h"}, {"measurement": "Activity", "setting": "Mus musculus [17]", "value": "Non-Toxic"}, {"measurement": "MRT inf", "setting": "[18]", "value": 34.9, "unit": "h"}, {"measurement": "half-life", "setting": "[19]", "value": 9.86, "unit": "h"}, {"measurement": "IC50", "setting": "[20]", "value": "> 10", "unit": "µM"}, {"measurement": "AUC(0-t) at 24 h", "setting": "[21]", "value": 4.38, "unit": "µg·h/mL"}, {"measurement": "clearance", "setting": "[22]", "value": 0.3, "unit": "L/h/kg"}, {"measurement": "Activity", "setting": "Mus musculus [23]", "value": "inactive"}, {"measurement": "IC50", "setting": "[24]", "value": "> 10", "unit": "µM"}]}
